Furin inhibitor = human furin inhibition; hit rate 0.061% among 220,000; P09958; purified furin, fluorogenic substrate cleavage; inhibition, % at 20 µM or 30 µM; in the data active = inhibition above about 25%
thrombin 1536 = inhibitors of human thrombin | inhibition, % at 5 µM | hit rate 0.26% among 220,000 | alpha-thrombin, Boc-VPR-AMC fluorogenic substrate cleavage | AID 1046 | P00734;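 active = inhibition at or above 40%; inactive = inhibition below 40%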;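 note: 0% = enzyme with no compound and 100% = wells without enzyme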
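System – human alpha-thrombin · Medium – pH 7.5 Tris (50 mM) with NaCl 150 mM, Tween 20 0.05% · Compound – single-point dosing at 5 µM, 0.2% DMSO · Incubation – enzyme reaction carried out at room temperature · Technique – fluorescence of released AMC, ex 355 nm, em 460 nm · Read-out basis – % inhibition of thrombin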
FXIa inh 1536 = factor XIa (human) inhibition | purified FXIa, Boc-Glu-Ala-Arg-AMC fluorogenic substrate | AID 798 | P03951 | inhibition, % at 5 µM | hit rate 0.14% among 220,000;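 active = inhibition of at least 40%; inactive = inhibition below 40%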;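 note: fluorescence of freed AMC excited at 355 nm; 0% = enzyme without compound and 100% = no enzyme blank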
FXIIa inh 1536 = inhibitors of human coagulation factor XIIa. P00748. purified FXIIa, Boc-QGR-AMC fluorogenic substrate, 2 h. inhibition, % at 5 µM. hit rate 0.3% among 220,000. AID 800; in the data active = inhibition above about 40%;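 note: 0% = enzyme with no compound and 100% = blank without enzyme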
hK5 inh = kallikrein 5 (human) inhibition. recombinant hK5, fluorogenic AMC substrate cleavage. inhibition, % at 5 µM. hit rate 0.59% among 210,000. AID 873;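 active = inhibition of 40% or more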;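 note: 0% = enzyme controls without compound and 100% = no-enzyme blanks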
Target sequence (Q9Y337 67-293 limits assumed): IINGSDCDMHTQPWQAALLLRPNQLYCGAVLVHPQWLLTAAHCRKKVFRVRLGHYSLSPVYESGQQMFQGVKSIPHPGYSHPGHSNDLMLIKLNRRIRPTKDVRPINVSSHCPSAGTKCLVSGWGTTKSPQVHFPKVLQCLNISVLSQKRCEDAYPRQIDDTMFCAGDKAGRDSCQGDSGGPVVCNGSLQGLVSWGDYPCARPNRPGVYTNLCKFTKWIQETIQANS
* = called active by the depositor; . = not tested or not shown. This is a sample that favours compounds with a hit; in the whole collection about 1.1% have one here.

SMILES	Furin inhibitor	thrombin 1536	FXIa inh 1536	FXIIa inh 1536	hK5 inh
COc1ccc(/C=C/C(=O)N2CCN(S(=O)(=O)c3ccccc3)CC2)cc1OC	4	25	34	22	48*
Cc1ccc(-n2c(=O)c3ccccc3n(CC(=O)C(C)(C)C)c2=O)cc1	-6	9	28	26	46*
COc1ccccc1NC(=O)CSc1nnnn1C	-7	-1	33	59*	7
O=C(CO/N=C/c1ccccc1O)N1CCc2ccccc21	-2	25	5	4	45*
O=C(CCCN1C(=O)/C(=C\c2cccc(Br)c2)SC1=S)Nc1cccnc1	-3	1	6	11	.
CCN(CC)C(=O)CSc1nc2ccccc2c(=O)n1CC	-9	22	5	17	88*
Cc1cc(=O)oc2cc(OCC(=O)NCc3ccco3)ccc12	-28	19	3	14	42*
COC(=O)CC1C(=O)NCCN1C(=S)Nc1cccc(C)c1 (stereo unspecified)	-2	-3	35	45*	-21
CC(=O)NN1C(=O)/C(=C\c2ccc(O)cc2)SC1=S	-12	-4	2	14	3
CN(C)S(=O)(=O)c1ccc(NC(=O)c2ccc3ncsc3c2)cc1	-9	-2	5	4	-8
CCOc1ccc(-n2c(SCC(=O)Nc3cc(C)on3)nnc2-c2c[nH]c3ccccc23)cc1	-18	0	18	48*	31
O=C(Oc1ccc(Cl)c2cccnc12)c1ccco1	-18	-3	-5	52*	-4
CCOc1ccc(C(=O)n2cnnc2N)cc1	-14	-3	7	38	41*
Cc1ccc(NC(=O)CSc2nnc(COc3ccc(C#N)cc3)n2-c2ccccc2)cc1C	-26	23	7	8	45*
O=C(Cn1ncc2c(=O)oc3ccccc3c21)NC1CC1	-26	6	-36	13	-15
CN1CCN(c2ccccc2NC(=O)c2cccc(OCc3ccccc3)c2)CC1	35*	-5	2	14	-11
COC(=O)C(C)Sc1nnc(Cc2cc(=O)[nH]c(=O)[nH]2)n1-c1ccc(Cl)cc1 (stereo unspecified)	-14	24	8	43*	30
Cc1csc(NC(=O)CSc2nnc(-c3ccoc3C)n2C(C)c2ccccc2)n1 (stereo unspecified)	-17	-7	-11	5	-6
COc1ccc2ccccc2c1/C=N/NC(=O)c1sc(N)c(C#N)c1C	-12	21	7	13	64*
COc1ccc(N(C(=O)c2ccco2)S(=O)(=O)c2cccs2)cc1	-29	17	11	19	-8
c1ccc2c(-c3nnc4n3CCCCC4)cc(-c3ccncc3)nc2c1	-9	45*	3	13	20
COCCn1cc(C(=O)c2ccccc2OCC(=O)Nc2cc(C)on2)cc(C#N)c1=O	-6	24	6	4	42*
COc1ccccc1CC(=O)NN1C(=O)c2ccccc2C1=O	-6	6	3	106*	44*
Cc1c(C(N)=O)sc2ncn(CC(=O)NCCc3ccccc3)c(=O)c12	-28	0	0	10	.
CCn1c(N)c(C(=O)NCc2cccnc2)sc1=S	-8	2	6	18	-6
SMILES	Furin inhibitor	thrombin 1536	FXIa inh 1536	FXIIa inh 1536	hK5 inh
c1coc(-c2nc3ccccc3nc2-c2ccco2)c1	-10	16	13	45*	12
CCOC(=O)c1cn(Cc2ccccc2)nn1	-7	-6	36	50*	-5
CCC(CO)[n+]1c(C)cc(/C=C2\Sc3ccccc3N2Cc2ccccc2)cc1C (stereo unspecified)	29*	4	-4	7	-1
O=C(CN1C2=NCCCN2c2ccccc21)c1ccc([N+](=O)[O-])cc1	-27	1	0	8	23
CCN(CCC(=O)Nc1cc([N+](=O)[O-])ccc1OC)Cc1ccccc1	-7	2	9	11	-4
O=C(CN1CCN(c2ccccn2)CC1)Nc1ccccc1	-8	2	1	17	-12
COCCNC(=S)NNc1ccccc1[N+](=O)[O-]	-27	6	5	6	1
Cc1ccc(Cn2c(O)c(N=NC(=S)Nc3ccccc3F)c3cc(S(=O)(=O)N4CCOCC4)ccc32)cc1	-1	2	50*	37	95*
O=C1c2ccccc2C(Nc2ccc3c(c2)OCCO3)N1c1ccccn1 (stereo unspecified)	-6	9	0	13	51*
Cc1ccc(CN2CC34C=CC(O3)C(C(=O)NCc3ccco3)C4C2=O)cc1 (stereo unspecified)	-7	1	-1	-2	156*
O=C1N/C(=N/O)S/C1=C/c1cccc([N+](=O)[O-])c1	-5	9	36	29	25
Cc1nc(C(=O)NC(C)C)nn1-c1cc(Cl)cc(Cl)c1	-17	2	1	10	1
C#CCSc1nncn1C(=O)/C=C/c1ccccc1	-21	90*	30	31	35
O=C(NCCCn1ccnc1)c1cccc(S(=O)(=O)NCc2ccccc2)c1	-29	-10	-3	6	5
Cn1c(C(=O)N2CCN(c3ncccn3)CC2)cc2c(=O)n(C)c3ccccc3c21	-14	0	4	32	46*
CCOC(=O)c1cnc(-c2ccccc2)nc1Oc1ccc(Cl)c(Cl)c1	-17	28	7	5	65*
CN(NC(=O)c1ccccc1Cl)c1ncc(C(F)(F)F)cc1Cl	-16	-2	-8	5	-5
CC1=C(C(=O)OC(C)C)C(c2cccs2)C(C(=O)OC(C)C)=C(C)N1	-15	-3	-1	13	-8
O=C(OCC(=O)N1CCCc2ccccc21)c1ccc(Cl)nc1	-16	28	14	47*	29
CC(C)C(NC(=O)CC12CC3CC(CC(C3)C1)C2)C(=O)O (stereo unspecified)	-14	0	15	47*	6
COc1cc(C(=O)NCCOc2cccc3cccnc23)cc(OC)c1OC	-6	1	-1	3	1
C/C(=N/Oc1nc(C)cc(C)n1)c1ccc(Br)cc1	-16	11	1	13	41*
CCOc1ccc(CCNC(=O)c2cccc(N3CCCC3=O)c2)cc1OCC	1	-2	-10	5	-2
COc1ccc(-c2csc(N)n2)cc1F	-19	-19	-11	1	-6
c1cc(CNC2=NCCCCC2)ccn1	-15	11	4	26	65*
O=C(CCc1ccc(O)cc1)N/N=C/c1coc2ccccc2c1=O	-15	58*	2	8	0
CN1CCC(=NOc2ccc([N+](=O)[O-])cc2)CC1	-3	-6	2	5	7
CCOc1cc(S(=O)(=O)NCCc2ccc(OC)c(OC)c2)c(OCC)cc1-n1cnnn1	-11	-1	-6	12	-23

Screening results from PubChem.
